According to ChEMBL document CHEMBL4038273, “MAO enzymes inhibitory activity of new benzimidazole derivatives including hydrazone and propargyl side chains” (Eur J Med Chem, 2017):

What was measured:
[1] = biological target: T1, Amine oxidase [flavin-containing] B (Homo sapiens, UniProt P27338); assay: (§1) Inhibition of recombinant human MAO-B expressed in baculovirus infected BTI insect cells using tyramine as substrate pretreated for 30 mins followed by substrate addition incubated for 30 mins measured at 5 mins interval by horse-radish peroxidase/amplex red-based fluorometric method; assay type: cell-based
T1 sequence (P27338 whole entry): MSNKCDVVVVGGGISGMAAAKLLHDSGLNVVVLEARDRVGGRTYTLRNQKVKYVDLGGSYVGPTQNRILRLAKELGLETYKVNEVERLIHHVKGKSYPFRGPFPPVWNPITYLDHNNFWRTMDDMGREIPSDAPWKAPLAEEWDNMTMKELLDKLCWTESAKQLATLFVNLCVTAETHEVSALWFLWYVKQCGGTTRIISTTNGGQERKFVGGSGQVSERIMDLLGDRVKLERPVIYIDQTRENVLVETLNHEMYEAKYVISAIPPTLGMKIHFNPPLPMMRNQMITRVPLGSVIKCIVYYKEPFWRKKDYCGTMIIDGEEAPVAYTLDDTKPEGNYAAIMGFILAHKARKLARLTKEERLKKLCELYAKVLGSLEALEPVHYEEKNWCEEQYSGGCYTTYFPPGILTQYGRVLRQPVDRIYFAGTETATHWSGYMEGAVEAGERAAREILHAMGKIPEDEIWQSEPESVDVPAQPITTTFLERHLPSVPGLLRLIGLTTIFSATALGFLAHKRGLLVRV

[2] = biological target: T2, Amine oxidase [flavin-containing] A (Homo sapiens, UniProt P21397); assay: (§2) Inhibition of recombinant human MAO-A expressed in baculovirus infected BTI insect cells using tyramine as substrate pretreated for 30 mins followed by substrate addition incubated for 30 mins measured at 5 mins interval by horse-radish peroxidase/amplex red-based fluorometric method
T2 sequence (P21397 whole entry): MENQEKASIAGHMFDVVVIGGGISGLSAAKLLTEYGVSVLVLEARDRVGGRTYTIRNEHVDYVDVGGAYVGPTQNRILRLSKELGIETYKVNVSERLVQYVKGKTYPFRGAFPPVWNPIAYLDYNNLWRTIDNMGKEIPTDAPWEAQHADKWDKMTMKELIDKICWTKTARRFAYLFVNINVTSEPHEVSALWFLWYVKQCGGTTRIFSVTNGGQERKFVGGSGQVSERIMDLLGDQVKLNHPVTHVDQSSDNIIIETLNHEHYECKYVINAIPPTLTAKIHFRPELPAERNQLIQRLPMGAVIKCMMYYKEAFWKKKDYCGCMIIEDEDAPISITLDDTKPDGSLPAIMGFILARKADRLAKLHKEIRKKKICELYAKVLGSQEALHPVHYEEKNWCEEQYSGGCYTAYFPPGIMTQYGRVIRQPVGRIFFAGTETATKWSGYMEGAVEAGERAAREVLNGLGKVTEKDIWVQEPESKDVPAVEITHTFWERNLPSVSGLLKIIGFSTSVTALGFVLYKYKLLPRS
Method in brief: (§3)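 Recombinant hMAO-A (0.5 U/mL stock) or hMAO-B (0.64 U/mL stock) in phosphate buffer, preincubated with inhibitor (solutions 10^-3 to 10^-9 M in 2% DMSO) for 30 min at 37°C. Background-subtracted against DMSO control; quadruplicate.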

[3] = species: Homo sapiens; assay: Selectivity index, ratio of IC50 for recombinant human MAO-A expressed in baculovirus infected BTI insect cells to IC50 for recombinant human MAO-B expressed in baculovirus infected BTI insect cells
Method in brief: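 Selectivity index calculated as IC50(MAO-A)/IC50(MAO-B), with both IC50 values from the fluorometric tyramine/HRP/Amplex Red inhibition assay.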

[4] = biological target: T2, Amine oxidase [flavin-containing] A; assay: as §2, with “cells at 10^-4 to 10^-3 uM” for “cells”, “method relative to control” for “method”; details: 0.5 h
Method in brief: as §3, with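 “37°C. Working solution (HRP, Amplex Red, tyramine) then added for 30 min at 37°C, with fluorescence (Ex/Em 535/587 nm) read every 5 min.” for “37°C.”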

[5] = biological target: T1, Amine oxidase [flavin-containing] B; assay: as §1, with “cells at 10^-4 to 10^-3 uM” for “cells”; details: 0.5 h
Method in brief: as §3, with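 “37°C. Working solution (HRP, Amplex Red, tyramine) then added for 30 min at 37°C, with fluorescence (Ex/Em 535/587 nm) read every 5 min.” for “37°C.”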

IC50 [1] [µM] | IC50 [2] [µM] | inhibition (INH) [4] | inhibition (INH) [5] | SMILES | Ratio IC50 [3]
10.2 | ≥ 100 | < 50% | – | C#CCn1c(-c2ccc(C(=O)N/N=C/c3ccc(Cl)cc3)cc2)nc2ccccc21 | > 9.85
12.2 | ≥ 100 | < 50% | – | C#CCn1c(-c2ccc(C(=O)N/N=C/c3cccn3C)cc2)nc2ccccc21 | > 8.22
1.94 | 43.3 | – | – | C#CCn1c(-c2ccc(C(=O)N/N=C/c3ccc(OC)cc3)cc2)nc2ccccc21 | 22.3
0.881 | 27.1 | – | – | C#CCn1c(-c2ccc(C(=O)N/N=C/c3ccc([N+](=O)[O-])s3)cc2)nc2ccccc21 | 30.7
25.2 | ≥ 100 | < 50% | – | C#CCn1c(-c2ccc(C(=O)N/N=C/c3cc(OC)cc(OC)c3)cc2)nc2ccccc21 | > 3.96
≥ 1000 | ≥ 1000 | Not Active | Not Active | C#CCn1c(-c2ccc(C(=O)N/N=C/c3ccc[nH]3)cc2)nc2ccccc21 | –
12.6 | ≥ 100 | < 50% | – | C#CCn1c(-c2ccc(C(=O)N/N=C/c3cccc(OC)c3)cc2)nc2ccccc21 | > 7.93
≥ 1000 | ≥ 1000 | Not Active | Not Active | C#CCn1c(-c2ccc(C(=O)N/N=C/c3ccccc3OC)cc2)nc2ccccc21 | –
18.5 | 53.5 | – | – | C#CCn1c(-c2ccc(C(=O)N/N=C/c3cccc(OC)c3OC)cc2)nc2ccccc21 | 2.89
10.3 | 19.6 | – | – | C#CCn1c(-c2ccc(C(=O)N/N=C/c3cc(O)cc(O)c3)cc2)nc2ccccc21 | 1.9
≥ 1000 | ≥ 1000 | Not Active | Not Active | C#CCn1c(-c2ccc(C(=O)N/N=C/c3cccc(O)c3)cc2)nc2ccccc21 | –
1.97 | 2.82 | – | – | C#CCn1c(-c2ccc(C(=O)N/N=C/c3ccc(O)cc3)cc2)nc2ccccc21 | 1.43
≥ 100 | ≥ 1000 | Not Active | Not Active | C#CCn1c(-c2ccc(C(=O)N/N=C/c3cccs3)cc2)nc2ccccc21 | –
